Data as given in ChEMBL document CHEMBL1781959, “Synthesis and in vitro antitumor activity of substituted quinazoline and quinoxaline derivatives: search for anticancer agent” (Eur J Med Chem, 2011).

tested on: MDA-MB-231; assay: Anticancer activity against human MDA-MB-231 cells assessed as cell growth promotion at 10^-5 M after 48 hrs by SRB assay relative to control; assay type: functional

Question: With O=C(Nc1ccccc1C(=O)Nc1ccc(/C=C/c2ccc(Cl)cc2)cc1)c1ccccc1 as the compound, how does the Activity read?
Answer: 81.11%

tested on: K562; assay: Anticancer activity against human K562 cells assessed as cell growth promotion at 10^-5 M after 48 hrs by SRB assay relative to control; assay type: functional

Question: With O=C(Nc1ccccc1C(=O)Nc1ccc(/C=C/c2ccc(Cl)cc2)cc1)c1ccccc1 as the compound, how does the Activity read?
Answer: 57.81%

tested on: SF-268; assay: Anticancer activity against human SF268 cells assessed as cell growth promotion at 10^-5 M after 48 hrs by SRB assay relative to control; assay type: functional

Question: With O=C(Nc1ccccc1C(=O)Nc1ccc(/C=C/c2ccc(Cl)cc2)cc1)c1ccccc1 as the compound, how does the Activity read?
Answer: 82.84%

tested on: SW-620; assay: Anticancer activity against human SW620 cells assessed as cell growth promotion at 10^-5 M after 48 hrs by SRB assay relative to control; assay type: functional

Question: With O=C(Nc1ccccc1C(=O)Nc1ccc(/C=C/c2ccc(Cl)cc2)cc1)c1ccccc1 as the compound, how does the Activity read?
Answer: 99.16%

tested on: CCRF-CEM; assay: Anticancer activity against human CCRF-CEM cells assessed as cell growth promotion at 10^-5 M after 48 hrs by SRB assay relative to control; assay type: functional

Question: For O=C(Nc1ccccc1C(=O)Nc1ccc(/C=C/c2ccc(Cl)cc2)cc1)c1ccccc1, which Activity is on record?
Answer: 52.41%

tested on: RXF 393; assay: Anticancer activity against human RXF393 cells assessed as cell growth promotion at 10^-5 M after 48 hrs by SRB assay relative to control; assay type: functional

Question: For O=C(Nc1ccccc1C(=O)Nc1ccc(/C=C/c2ccc(Cl)cc2)cc1)c1ccccc1, which Activity is on record?
Answer: 82.15%

tested on: NCI-H23; assay: Anticancer activity against human NCI-H23 cells assessed as cell growth promotion at 10^-5 M after 48 hrs by SRB assay relative to control; assay type: functional

Question: Which Activity does the source give for O=C(Nc1ccccc1C(=O)Nc1ccc(/C=C/c2ccc(Cl)cc2)cc1)c1ccccc1 here?
Answer: 73.51%

tested on: OVCAR-5; assay: Anticancer activity against human OVCAR5 cells assessed as cell growth promotion at 10^-5 M after 48 hrs by SRB assay relative to control; assay type: functional

Question: For O=C(Nc1ccccc1C(=O)Nc1ccc(/C=C/c2ccc(Cl)cc2)cc1)c1ccccc1, which Activity is on record?
Answer: 123%

tested on: SR; assay: Anticancer activity against human SR cells assessed as cell growth promotion at 10^-5 M after 48 hrs by SRB assay relative to control; assay type: functional

Question: Which Activity does the source give for O=C(Nc1ccccc1C(=O)Nc1ccc(/C=C/c2ccc(Cl)cc2)cc1)c1ccccc1 here?
Answer: 81.19%

tested on: not listed separately; assay: Anticancer activity against human Hs 578T cells assessed as cell growth promotion at 10^-5 M after 48 hrs by SRB assay relative to control; assay type: functional

Question: Which Activity does the source give for O=C(Nc1ccccc1C(=O)Nc1ccc(/C=C/c2ccc(Cl)cc2)cc1)c1ccccc1 here?
Answer: 67.95%

tested on: KM12; assay: Anticancer activity against human KM12 cells assessed as cell growth promotion at 10^-5 M after 48 hrs by SRB assay relative to control; assay type: functional

Question: Which Activity does the source give for O=C(Nc1ccccc1C(=O)Nc1ccc(/C=C/c2ccc(Cl)cc2)cc1)c1ccccc1 here?
Answer: 64.38%

tested on: HL-60(TB); assay: Anticancer activity against human HL-60(TB) cells assessed as cell growth promotion at 10^-5 M after 48 hrs by SRB assay relative to control; assay type: functional
Summary of the method: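 NCI-60 single-dose screen: compound at 10^-5 M, 48 h at 37 °C, 5% CO2; cells grown in RPMI 1640 with 5% FBS and 2 mM L-glutamine, pre-incubated 24 h before dosing. Adherent cells fixed with cold TCA; endpoint is sulforhodamine B protein staining. Percent growth of treated cells is reported relative to untreated control.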

Question: For O=C(Nc1ccccc1C(=O)Nc1ccc(/C=C/c2ccc(Cl)cc2)cc1)c1ccccc1, which Activity is on record?
Answer: 94.11%

tested on: UO-31; assay: Anticancer activity against human UO31 cells assessed as cell growth promotion at 10^-5 M after 48 hrs by SRB assay relative to control; assay type: functional

Question: With O=C(Nc1ccccc1C(=O)Nc1ccc(/C=C/c2ccc(Cl)cc2)cc1)c1ccccc1 as the compound, how does the Activity read?
Answer: 52.88%

tested on: T47D; assay: Anticancer activity against human T47D cells assessed as cell growth promotion at 10^-5 M after 48 hrs by SRB assay relative to control; assay type: functional

Question: With O=C(Nc1ccccc1C(=O)Nc1ccc(/C=C/c2ccc(Cl)cc2)cc1)c1ccccc1 as the compound, how does the Activity read?
Answer: 82.14%

tested on: NCI-H322M; assay: Anticancer activity against human NCI-H322M cells assessed as cell growth promotion at 10^-5 M after 48 hrs by SRB assay relative to control; assay type: functional

Question: Which Activity does the source give for O=C(Nc1ccccc1C(=O)Nc1ccc(/C=C/c2ccc(Cl)cc2)cc1)c1ccccc1 here?
Answer: 89.27%

tested on: OVCAR-3; assay: Anticancer activity against human OVCAR3 cells assessed as cell growth promotion at 10^-5 M after 48 hrs by SRB assay relative to control; assay type: functional

Question: Which Activity does the source give for O=C(Nc1ccccc1C(=O)Nc1ccc(/C=C/c2ccc(Cl)cc2)cc1)c1ccccc1 here?
Answer: 86.93%

tested on: HCT-15; assay: Anticancer activity against human HCT15 cells assessed as cell growth promotion at 10^-5 M after 48 hrs by SRB assay relative to control; assay type: functional

Question: For O=C(Nc1ccccc1C(=O)Nc1ccc(/C=C/c2ccc(Cl)cc2)cc1)c1ccccc1, which Activity is on record?
Answer: 65.81%

tested on: SNB-19; assay: Anticancer activity against human SNB19 cells assessed as cell growth promotion at 10^-5 M after 48 hrs by SRB assay relative to control; assay type: functional

Question: For O=C(Nc1ccccc1C(=O)Nc1ccc(/C=C/c2ccc(Cl)cc2)cc1)c1ccccc1, which Activity is on record?
Answer: 74.25%

tested on: UACC-62; assay: Anticancer activity against human UACC62 cells assessed as cell growth promotion at 10^-5 M after 48 hrs by SRB assay relative to control; assay type: functional

Question: For O=C(Nc1ccccc1C(=O)Nc1ccc(/C=C/c2ccc(Cl)cc2)cc1)c1ccccc1, which Activity is on record?
Answer: 79.67%

tested on: U-251; assay: Anticancer activity against human U251 cells assessed as cell growth promotion at 10^-5 M after 48 hrs by SRB assay relative to control; assay type: functional

Question: For O=C(Nc1ccccc1C(=O)Nc1ccc(/C=C/c2ccc(Cl)cc2)cc1)c1ccccc1, which Activity is on record?
Answer: 60.68%

tested on: 786-0; assay: Anticancer activity against human 786-0 cells assessed as cell growth promotion at 10^-5 M after 48 hrs by SRB assay relative to control; assay type: functional

Question: Which Activity does the source give for O=C(Nc1ccccc1C(=O)Nc1ccc(/C=C/c2ccc(Cl)cc2)cc1)c1ccccc1 here?
Answer: 75.14%

tested on: HOP-62; assay: Anticancer activity against human HOP62 cells assessed as cell growth promotion at 10^-5 M after 48 hrs by SRB assay relative to control; assay type: functional

Question: Which Activity does the source give for O=C(Nc1ccccc1C(=O)Nc1ccc(/C=C/c2ccc(Cl)cc2)cc1)c1ccccc1 here?
Answer: 105%

tested on: M14; assay: Anticancer activity against human M14 cells assessed as cell growth promotion at 10^-5 M after 48 hrs by SRB assay relative to control; assay type: functional

Question: With O=C(Nc1ccccc1C(=O)Nc1ccc(/C=C/c2ccc(Cl)cc2)cc1)c1ccccc1 as the compound, how does the Activity read?
Answer: 78.5%

tested on: EKVX; assay: Anticancer activity against human EKVX cells assessed as cell growth promotion at 10^-5 M after 48 hrs by SRB assay relative to control; assay type: functional

Question: Which Activity does the source give for O=C(Nc1ccccc1C(=O)Nc1ccc(/C=C/c2ccc(Cl)cc2)cc1)c1ccccc1 here?
Answer: 86.68%

tested on: SK-OV-3; assay: Anticancer activity against human SKOV3 cells assessed as cell growth promotion at 10^-5 M after 48 hrs by SRB assay relative to control; assay type: functional

Question: With O=C(Nc1ccccc1C(=O)Nc1ccc(/C=C/c2ccc(Cl)cc2)cc1)c1ccccc1 as the compound, how does the Activity read?
Answer: 95.35%

tested on: CAKI-1; assay: Anticancer activity against human Caki1 cells assessed as cell growth promotion at 10^-5 M after 48 hrs by SRB assay relative to control; assay type: functional

Question: For O=C(Nc1ccccc1C(=O)Nc1ccc(/C=C/c2ccc(Cl)cc2)cc1)c1ccccc1, which Activity is on record?
Answer: 90.6%

tested on: NCI-H460; assay: Anticancer activity against human NCI-H460 cells assessed as cell growth promotion at 10^-5 M after 48 hrs by SRB assay relative to control; assay type: functional

Question: With O=C(Nc1ccccc1C(=O)Nc1ccc(/C=C/c2ccc(Cl)cc2)cc1)c1ccccc1 as the compound, how does the Activity read?
Answer: 72.92%

tested on: UACC-257; assay: Anticancer activity against human UACC257 cells assessed as cell growth promotion at 10^-5 M after 48 hrs by SRB assay relative to control; assay type: functional

Question: With O=C(Nc1ccccc1C(=O)Nc1ccc(/C=C/c2ccc(Cl)cc2)cc1)c1ccccc1 as the compound, how does the Activity read?
Answer: 94.73%

tested on: MOLT-4; assay: Anticancer activity against human MOLT4 cells assessed as cell growth promotion at 10^-5 M after 48 hrs by SRB assay relative to control; assay type: functional

Question: For O=C(Nc1ccccc1C(=O)Nc1ccc(/C=C/c2ccc(Cl)cc2)cc1)c1ccccc1, which Activity is on record?
Answer: 59.17%

tested on: SK-MEL-5; assay: Anticancer activity against human SK-MEL-5 cells assessed as cell growth promotion at 10^-5 M after 48 hrs by SRB assay relative to control; assay type: functional

Question: With O=C(Nc1ccccc1C(=O)Nc1ccc(/C=C/c2ccc(Cl)cc2)cc1)c1ccccc1 as the compound, how does the Activity read?
Answer: 82.15%

tested on: Malme-3M; assay: Anticancer activity against human MALME-3M cells assessed as cell growth promotion at 10^-5 M after 48 hrs by SRB assay relative to control; assay type: functional

Question: Which Activity does the source give for O=C(Nc1ccccc1C(=O)Nc1ccc(/C=C/c2ccc(Cl)cc2)cc1)c1ccccc1 here?
Answer: 91.75%

tested on: MDA-MB-435; assay: Anticancer activity against human MDA-MB-435 cells assessed as cell growth promotion at 10^-5 M after 48 hrs by SRB assay relative to control; assay type: functional

Question: With O=C(Nc1ccccc1C(=O)Nc1ccc(/C=C/c2ccc(Cl)cc2)cc1)c1ccccc1 as the compound, how does the Activity read?
Answer: 82.15%

tested on: SN12C; assay: Anticancer activity against human SN12C cells assessed as cell growth promotion at 10^-5 M after 48 hrs by SRB assay relative to control; assay type: functional

Question: Which Activity does the source give for O=C(Nc1ccccc1C(=O)Nc1ccc(/C=C/c2ccc(Cl)cc2)cc1)c1ccccc1 here?
Answer: 79.73%

tested on: HCT-116; assay: Anticancer activity against human HCT116 cells assessed as cell growth promotion at 10^-5 M after 48 hrs by SRB assay relative to control; assay type: functional

Question: With O=C(Nc1ccccc1C(=O)Nc1ccc(/C=C/c2ccc(Cl)cc2)cc1)c1ccccc1 as the compound, how does the Activity read?
Answer: 49.35%

tested on: NCI/ADR-RES; assay: Anticancer activity against human NCI/ADR-RES cells assessed as cell growth promotion at 10^-5 M after 48 hrs by SRB assay relative to control; assay type: functional

Question: Which Activity does the source give for O=C(Nc1ccccc1C(=O)Nc1ccc(/C=C/c2ccc(Cl)cc2)cc1)c1ccccc1 here?
Answer: 95.06%

tested on: HT-29; assay: Anticancer activity against human HT-29 cells assessed as cell growth promotion at 10^-5 M after 48 hrs by SRB assay relative to control; assay type: functional

Question: With O=C(Nc1ccccc1C(=O)Nc1ccc(/C=C/c2ccc(Cl)cc2)cc1)c1ccccc1 as the compound, how does the Activity read?
Answer: 89.94%

tested on: not listed separately; assay: Anticancer activity against human […] cells assessed as cell growth promotion at 10^-5 M after 48 hrs by SRB assay relative to control; assay type: functional

Question: For O=C(Nc1ccccc1C(=O)Nc1ccc(/C=C/c2ccc(Cl)cc2)cc1)c1ccccc1, which Activity is on record?
Answer: 56.24%
